Data as given in article PMC3085808 (Nutrition Research and Practice, 2011).

Legend:
[1] = target: T1, angiotensin I-converting enzyme (ACE) (Oryctolagus cuniculus, UniProt P12822); experiment: ACE inhibition pattern by Lineweaver-Burk plots; assay type: biochemical; settings: substrate HHL
T1 sequence (P12822 34-1310): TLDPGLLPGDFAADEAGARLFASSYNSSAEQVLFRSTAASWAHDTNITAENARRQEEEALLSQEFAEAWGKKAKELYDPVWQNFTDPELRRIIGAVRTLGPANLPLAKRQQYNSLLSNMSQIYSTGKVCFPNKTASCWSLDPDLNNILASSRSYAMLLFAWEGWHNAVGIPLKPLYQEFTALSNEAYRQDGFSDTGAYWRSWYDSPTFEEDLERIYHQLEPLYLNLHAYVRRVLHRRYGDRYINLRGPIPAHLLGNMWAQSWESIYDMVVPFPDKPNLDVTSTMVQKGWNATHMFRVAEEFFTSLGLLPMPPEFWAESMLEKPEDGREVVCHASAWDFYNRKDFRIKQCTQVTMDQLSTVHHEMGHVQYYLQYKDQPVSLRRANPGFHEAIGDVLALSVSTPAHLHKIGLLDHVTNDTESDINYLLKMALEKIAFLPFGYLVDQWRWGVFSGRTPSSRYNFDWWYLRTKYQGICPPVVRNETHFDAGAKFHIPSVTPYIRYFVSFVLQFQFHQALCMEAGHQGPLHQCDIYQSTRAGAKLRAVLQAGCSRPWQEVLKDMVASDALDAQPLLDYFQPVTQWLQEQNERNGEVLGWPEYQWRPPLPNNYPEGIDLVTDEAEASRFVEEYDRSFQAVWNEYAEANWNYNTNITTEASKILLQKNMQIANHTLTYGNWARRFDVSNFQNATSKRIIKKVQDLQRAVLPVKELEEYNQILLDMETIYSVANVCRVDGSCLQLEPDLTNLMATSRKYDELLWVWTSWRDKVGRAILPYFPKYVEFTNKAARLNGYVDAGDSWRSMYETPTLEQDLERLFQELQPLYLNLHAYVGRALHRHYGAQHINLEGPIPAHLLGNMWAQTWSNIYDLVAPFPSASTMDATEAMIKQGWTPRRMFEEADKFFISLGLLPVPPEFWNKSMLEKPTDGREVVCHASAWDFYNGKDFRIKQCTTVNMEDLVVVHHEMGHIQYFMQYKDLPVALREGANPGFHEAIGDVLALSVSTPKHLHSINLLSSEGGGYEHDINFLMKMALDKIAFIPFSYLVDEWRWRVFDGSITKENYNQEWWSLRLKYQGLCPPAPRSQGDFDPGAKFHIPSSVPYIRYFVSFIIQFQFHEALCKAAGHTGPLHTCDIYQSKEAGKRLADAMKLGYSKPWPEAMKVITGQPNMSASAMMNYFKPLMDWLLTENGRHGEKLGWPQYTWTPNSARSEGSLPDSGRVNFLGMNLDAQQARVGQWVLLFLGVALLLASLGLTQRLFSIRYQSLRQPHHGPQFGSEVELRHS
Method in brief: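 ACE kept constant while test compound (in 0.1% DMSO) and HHL substrate were both varied. Enzyme and compound were pre-incubated 10 min at 37℃, then HHL in 50 mM sodium borate with 500 mM NaCl, pH 8.3, was added for 60 min at 37℃. Stopped with 1 M HCl; hippuric acid extracted into ethyl acetate, dried, redissolved in water, A228. 0.1% DMSO control. Lineweaver-Burk plots, mean ± SD of three determinations.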

[2] = test system: glycosidases from the viscera of the turban shell Turbo cornutus; settings: cited from earlier work
[3] = test system: EAhy926 cells; experiment: Cell viability, MTT assay; assay type: cell-based, human
Method in brief: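 EAhy926 cells grown in DMEM with 10% heat-inactivated calf serum, penicillin and streptomycin at 37℃, 5% CO2. Seeded at 1.0 × 10^5 cells/ml, held 16 h, then exposed 24 h to a range of test compound concentrations in 0.1% DMSO. MTT (2 mg/ml stock) added for 4 h; formazan dissolved in DMSO, A540. Viability as % of 0.1% DMSO control; mean ± SD of three determinations.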

[4] = test system: EAhy926 cells; experiment: Nitric oxide; assay type: cell-based, human; settings: 24 h, P < 0.05
Method in brief: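 EAhy926 cells at 1.5 × 10^5 cells/well were treated 24 h with a range of test compound concentrations in 0.1% DMSO, with 0.1% DMSO as control. Supernatant nitrite: supernatant mixed 1:1 with Griess reagent (0.1% N-(1-naphthyl)-ethylenediamine, 1% sulfanilamide in 5% phosphoric acid), 10 min at room temperature, A550 against a sodium nitrite standard curve. Mean ± SD of three determinations; one-way ANOVA with Duncan's test, P < 0.05.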

Structure (SMILES): Oc1cc(O)cc(Oc2c(O)cc(O)c3c2Oc2c(O)cc(Oc4c(O)cc(Oc5c(O)cc(O)c6c5Oc5c(O)cc(O)cc5O6)cc4O)cc2O3)c1 [Dieckol, dieckol]
- ACE inhibition mode [1]: non-competitive inhibitor
- Glycosidase inhibition mode [2]: non-competitive inhibitor
- Cytotoxic effect [3]: no cytotoxic effect
- Survival rate of cells ([3]; 24 h, all of the concentrations used): higher than 95%
- Concentrations with inducible effect on the production of NO [4]: higher than 0.27 mM
